The text below walks through data of ChEMBL document CHEMBL1139513, “Synthesis and structure-activity relationships of novel selective factor Xa inhibitors with a tetrahydroisoquinoline ring” (J Med Chem, 2005).

For one series, the target named is Coagulation factor X (Homo sapiens, UniProt P00742). Nature of the series: Inhibitory concentration against human Coagulation factor X.
Series [1] in a line: Number of mice died after 1 day upon i.v. administration at 10 mg/kg into tail vein out of 3 animals tested. More on the design: dose 10 mg/kg, route intravenous. The note with it: mouse, in vivo, iv, 24 h. Format: ADME, organism-based. Put shortly: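 Male ICR mice given a single 10 mg/kg bolus into the tail vein. Result is expressed as deaths per animals tested.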
The target in another series is Prothrombin (Homo sapiens, UniProt P00734). Nature of the series: Inhibitory concentration against human Coagulation factor II (thrombin).
In another series the target is Trypsin (Homo sapiens, UniProt P07477+P07478+P35030). Nature of the series: Inhibitory concentration against human Trypsin. The class given is protein assay. In short, it runs like this:
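Human trypsin (5 U/mL as added) preincubated 10 min at 37 °C with vehicle or compound at 50, 100 and 200 µM final. S-2222 was added at 0.125 and 0.25 mM final and incubated 10 min at 37 °C. Stopped with 60% acetic acid; p-nitroaniline read at 405 nm.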

The target of a further series is Plasminogen (Homo sapiens, UniProt P00747). Nature of the series: Inhibitory concentration against human Plasmin. In short, it runs like this:
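Plasmin assay, human enzyme at 0.02 U/mL as added, preincubated 10 min at 37 °C with vehicle or compound at 12.5, 25 and 50 µM final. S-2403 was added at 0.125 and 0.25 mM final and incubated 10 min at 37 °C. Stopped with 60% acetic acid; A405 of p-nitroaniline.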

Chain of Coagulation factor X (P00742 41-179 limits assumed): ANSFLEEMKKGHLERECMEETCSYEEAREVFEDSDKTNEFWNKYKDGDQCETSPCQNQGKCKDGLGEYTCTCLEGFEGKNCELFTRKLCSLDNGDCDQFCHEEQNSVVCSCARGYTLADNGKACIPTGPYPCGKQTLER
Chain of Coagulation factor X (P00742 235-488 limits assumed): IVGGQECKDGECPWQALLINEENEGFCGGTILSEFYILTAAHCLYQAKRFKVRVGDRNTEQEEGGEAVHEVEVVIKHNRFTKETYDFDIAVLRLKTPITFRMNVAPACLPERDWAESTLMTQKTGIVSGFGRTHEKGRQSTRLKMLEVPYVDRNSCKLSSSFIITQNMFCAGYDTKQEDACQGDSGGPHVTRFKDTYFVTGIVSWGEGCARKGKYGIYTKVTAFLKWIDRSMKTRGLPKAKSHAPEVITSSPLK
Chain of Plasminogen (P00747 97-580 limits assumed): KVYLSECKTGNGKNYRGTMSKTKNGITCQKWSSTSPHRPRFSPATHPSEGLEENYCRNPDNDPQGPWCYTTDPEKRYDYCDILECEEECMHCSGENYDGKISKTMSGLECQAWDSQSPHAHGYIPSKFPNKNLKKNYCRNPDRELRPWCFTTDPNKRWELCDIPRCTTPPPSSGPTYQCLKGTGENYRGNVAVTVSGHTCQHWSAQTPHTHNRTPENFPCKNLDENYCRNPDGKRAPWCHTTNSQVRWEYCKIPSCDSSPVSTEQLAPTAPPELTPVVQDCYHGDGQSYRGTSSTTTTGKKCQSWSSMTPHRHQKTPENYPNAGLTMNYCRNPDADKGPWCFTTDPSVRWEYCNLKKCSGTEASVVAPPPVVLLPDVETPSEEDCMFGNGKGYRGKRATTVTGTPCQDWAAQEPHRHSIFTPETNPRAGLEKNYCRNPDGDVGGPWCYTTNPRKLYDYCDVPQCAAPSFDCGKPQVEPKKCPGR
Chain of Plasminogen (P00747 581-810 limits assumed): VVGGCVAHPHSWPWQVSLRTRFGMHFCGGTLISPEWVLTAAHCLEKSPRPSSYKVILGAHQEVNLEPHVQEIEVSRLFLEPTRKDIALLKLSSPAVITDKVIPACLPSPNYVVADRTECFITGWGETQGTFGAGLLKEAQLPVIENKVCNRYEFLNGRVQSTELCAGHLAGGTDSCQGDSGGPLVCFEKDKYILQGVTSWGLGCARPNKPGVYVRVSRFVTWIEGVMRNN

Compound `CC(=N)N1CCC(COc2ccc3c(c2)CN(C(=N)N)CC3)CC1.Cl.Cl` registered an IC50 on Coagulation factor X of 510 nM. In series [1], the Mortality was determined as 3.

As for `N=C(N)N1CCc2ccc(S(=O)(=O)NC3(C(=O)O)CCN(c4ccncc4)CC3)cc2C1`, the IC50 against Prothrombin is more than 10 µM.

Consider `CCOC(=O)C1(COc2ccc3c(c2)CN(C(=N)N)CC3)CCN(c2cc[n+](C)cc2)CC1`, for which the IC50 at Coagulation factor X is 1130 nM.

`N=C(N)N1CCc2ccc(OCCC3(C(=O)O)CCN(c4ccncc4)CC3)cc2C1` displayed an IC50 on Coagulation factor X of 230 nM.

Compound `Cl.Cl.N=C(N)N1CCc2ccc(OCC3(C(=O)O)CCN(c4ccncn4)CC3)cc2C1` had an IC50 at Coagulation factor X of 120 nM. The compound further registered a Mortality in series [1] of 0.

For the compound `Cl.Cl.N=C(N)N1CCc2ccc(OCC3CCN(c4ccncc4)CC3)cc2C1`, at Coagulation factor X, half-maximal inhibition (IC50) was put at 56 nM. The Mortality in series [1] amounted to 3.

On Coagulation factor X, `CCOC(=O)C1(COc2ccc3c(c2)CN(C(=N)N)CC3)CCN(c2ccncc2)CC1.Cl.Cl` yielded an IC50 of 74 nM. In addition, the Mortality in series [1] worked out at 3.

`CC(=O)N1CCC(COc2ccc3c(c2)CN(C(=N)N)CC3)CC1`: the IC50 against Prothrombin was more than 10 µM.

In series [1], `Cl.Cl.Cl.N=C(N)N1CCc2ccc(OCC3CCN(Cc4ccncc4)CC3)cc2C1` yielded a Mortality of 3.

Consider `CCOC(=O)CCc1cnccc1N1CCC(COc2ccc3c(c2)CN(C(=N)N)CC3)CC1.Cl.Cl`, for which the IC50 on Prothrombin was more than 10 µM; against Coagulation factor X it was 190 nM. Moreover, in series [1], the Mortality came to 3.

For the compound `Cl.Cl.N=C(N)N1CCc2ccc(OCC3CCN(c4ccncc4C(=O)O)CC3)cc2C1`, the IC50 was more than 10 µM against Prothrombin and 1980 nM at Coagulation factor X. The same compound had a Mortality in series [1] of 0.

Compound `N=C(N)N1CCc2ccc(SCC3(C(=O)O)CCN(c4ccncc4)CC3)cc2C1` showed an IC50 on Coagulation factor X of 390 nM.

In the case of `Cl.Cl.N=C(N)N1CCc2ccc(OCC3CCN(c4ccncc4CCC(=O)O)CC3)cc2C1`, inhibition on Coagulation factor X was half-maximal at 160 nM (IC50). The Mortality in series [1] was determined as 0.

For `N=C(N)N1CCc2ccc(S(=O)(=O)CC3(C(=O)O)CCN(c4ccncc4)CC3)cc2C1`, the IC50 at Prothrombin was more than 10 µM; against Coagulation factor X it was 5440 nM.

On to `CC(=N)N1CC[C@H](Oc2ccc([C@H](Cc3ccc4ccc(C(=N)N)cc4c3)C(=O)O)cc2)C1.Cl` [DX-9065A HYDROCHLORIDE HYDRATE], for which the Ki on Trypsin was 0.62 µM; on Plasminogen it was 23 µM.

On Coagulation factor X, `Cl.Cl.N=C(N)N1CCc2ccc(OCC3CCN(c4ccnc5ccccc45)CC3)cc2C1` came in with an IC50 of 420 nM. Also, the Mortality in series [1] turned out to be 3.

With `N=C(N)N1CCCc2ccc(OCC3(C(=O)O)CCN(c4ccncc4)CC3)cc2C1`, the IC50 is more than 10 µM against Prothrombin and more than 10000 nM at Coagulation factor X.

For `Cl.Cl.N=C(N)N1CCc2ccc(OCC3(C(=O)O)CCN(c4ccncc4)CC3)cc2C1`, the Mortality in series [1] came to 0.

In the case of `COC(=O)c1cnccc1N1CCC(COc2ccc3c(c2)CN(C(=N)N)CC3)CC1.Cl.Cl`, inhibition against Coagulation factor X was half-maximal at 270 nM (IC50). The Mortality in series [1] was determined as 3.

Take `N=C(N)N1CCc2ccc(OCC3CCN(Cc4ccccc4N)CC3)cc2C1`: the IC50 against Prothrombin is more than 10 µM; on Coagulation factor X, 3250 nM.

For `Cc1cc(N2CCC(COc3ccc4c(c3)CN(C(=N)N)CC4)(C(=O)O)CC2)ccn1.Cl.Cl`, the IC50 at Coagulation factor X stood at 230 nM. Also, the Mortality in series [1] is reported as 0.

For `N=C(N)c1ccc2ccc(OCC3(C(=O)O)CCN(c4ccncc4)CC3)cc2c1`, the IC50 on Prothrombin is more than 10 µM; on Coagulation factor X it was 510 nM.

`N=C(N)N1CCc2ccc(OCC3CCN(Cc4ccccn4)CC3)cc2C1`: the IC50 on Prothrombin was more than 10 µM; at Coagulation factor X it was 1350 nM.

With `N=C(N)N1CCc2ccc(OCC3CCN(Cc4cccc(N)c4)CC3)cc2C1`, the IC50 against Prothrombin is more than 10 µM; against Coagulation factor X, 4060 nM.

For the compound `N=C(N)N1CCc2ccc(OCC3CCNCC3)cc2C1`, the IC50 at Prothrombin was more than 10 µM; at Coagulation factor X, 3340 nM.

Broadly, the IC50 is the midpoint of a concentration-inhibition curve. Broadly, the Ki is a measure of affinity in units of concentration, obtained from inhibition or displacement. A lower Ki goes with higher affinity.
